Results from ChEMBL document CHEMBL4346697, “Probing structural requirements for human topoisomerase I inhibition by a novel N1-Biphenyl fluoroquinolone” (Eur J Med Chem, 2019).
Active and inactive are the calls of the source. The calls are words filed in the database; no cut-off is given here.

Legend:
DNA topoisomerase 1 = target: T1, DNA topoisomerase 1 (Homo sapiens, UniProt P11387); experiment: Inhibition of human topoisomerase 1 using supercoiled pBR322 plasmid DNA as substrate after 15 mins by ethidium bromide staining based agarose gel electrophoresis method
T1 sequence (P11387 whole entry): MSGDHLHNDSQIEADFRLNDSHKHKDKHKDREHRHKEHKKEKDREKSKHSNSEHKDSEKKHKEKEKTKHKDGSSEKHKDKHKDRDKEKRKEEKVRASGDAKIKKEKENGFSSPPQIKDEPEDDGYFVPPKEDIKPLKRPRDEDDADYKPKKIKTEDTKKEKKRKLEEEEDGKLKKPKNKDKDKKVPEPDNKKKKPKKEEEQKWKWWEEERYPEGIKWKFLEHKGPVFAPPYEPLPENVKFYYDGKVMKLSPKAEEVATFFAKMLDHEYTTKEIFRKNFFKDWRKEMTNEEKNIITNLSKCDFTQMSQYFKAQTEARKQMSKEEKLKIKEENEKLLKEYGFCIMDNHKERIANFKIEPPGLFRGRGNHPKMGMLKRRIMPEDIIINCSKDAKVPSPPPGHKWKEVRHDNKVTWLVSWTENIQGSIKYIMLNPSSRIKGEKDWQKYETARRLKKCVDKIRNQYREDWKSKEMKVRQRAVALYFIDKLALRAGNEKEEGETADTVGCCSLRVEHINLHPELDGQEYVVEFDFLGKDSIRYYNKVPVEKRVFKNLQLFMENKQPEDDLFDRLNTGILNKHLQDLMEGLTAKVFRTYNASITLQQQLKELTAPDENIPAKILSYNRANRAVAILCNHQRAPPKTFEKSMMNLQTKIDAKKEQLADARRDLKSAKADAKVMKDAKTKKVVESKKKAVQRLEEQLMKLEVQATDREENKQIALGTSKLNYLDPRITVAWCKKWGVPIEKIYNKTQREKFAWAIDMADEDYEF
Summary of the method: (§1)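 hTopo I (1 unit) relaxed 0.3 μg supercoiled plasmid in 50 mM Tris-HCl pH 7.5, 100 mM NaCl, 10 mM MgCl2, 1 mM DTT, 50 μg/ml BSA with varied compound concentrations, at 37°C for 15 min.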

[1] = target: T2, DNA topoisomerase 1 (Homo sapiens) (UniProt P11387); experiment: Inhibition of human topoisomerase 1 at 200 uM using supercoiled pBR322 plasmid DNA as substrate after 15 mins by ethidium bromide staining based agarose gel electrophoresis method relative to control; summary of the method: as §1
T2 sequence (whole entry): T1 sequence (P11387 whole entry)

[2] = test system: Panel NCI-60 (60 carcinoma cell lines); experiment: Antiproliferative activity against human NCI60 cells; assay type: functional
Calf thymus DNA = experiment: Binding affinity to calf thymus DNA assessed as bathochromic shift at 25 uM by fluorescence spectra analysis; assay type: nucleic-acid assay; details: Bos taurus
Summary of the method: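 Compound at 25 μM, with calf thymus DNA at 0 or 400 μM, in 10 mM Tris-HCl pH 7.4 at room temperature; final DMSO ≤5%. Emission spectra were recorded from 320–600 nm to look for a bathochromic shift. DNA was dissolved in the same buffer, checked by A260/A280 (1.8–1.9) and quantified at 260 nm (ε 6600 M−1 cm−1 per nucleotide).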

[3] = Binding affinity to d(CCTTACGTGCATAGTCATTCATGACCG) dsDNA (unknown origin) assessed as bathochromic shift at 25 uM by fluorescence spectra analysis
Summary of the method: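 The 27-bp duplex was made by annealing complementary strands 1:1 at 95°C for 2 min, then cooling to room temperature. Compound at 25 μM, with dsDNA at 0–200 μM, in 10 mM Tris-HCl pH 7.4 at room temperature; DMSO ≤5% final. Spectra and intensity were read after blank subtraction, normalized to the no-DNA signal; technical replicates, n=3.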

| Structure (SMILES) | IC50 (DNA topoisomerase 1) [µM] | other results |
| --- | --- | --- |
| O=C(O)c1cn(Cc2ccc(-c3ccccc3)cc2)c2cc(NC[C@H]3CCNC3)c(F)cc2c1=O | 100 | – |
| CNCCCCNc1cc2c(cc1F)c(=O)c(C(=O)O)cn2Cc1ccc(-c2ccccc2)cc1 | 88.3 | – |
| COc1c(F)c(F)cc2c(=O)c(C(=O)O)cn(Cc3ccc(-c4ccccc4)cc3)c12 | – | inhibition [1]: inactive |
| CNC[C@@H]1CCN(c2cc3c(cc2F)c(=O)c(C(=O)O)cn3Cc2ccc(-n3cccn3)cc2)C1 | > 200 | inhibition [1]: 10% |
| COc1c(N2CC[C@@H](CN)C2)c(F)cc2c(=O)c(C(=O)O)cn(Cc3cc(-c4ccccc4)no3)c12 | 178 | – |
| COc1c(NCCN)c(F)cc2c(=O)c(C(=O)O)cn(Cc3ccc(-c4ccccc4)cc3)c12 | > 200 | inhibition [1]: 10% |
| COc1c(N2CC[C@@H](CN)C2)c(F)cc2c(=O)c(C(N)=O)cn(Cc3ccc(-c4ccccc4)cc3)c12 | 184 | – |
| O=C(O)c1cn(Cc2ccc(-n3cccn3)cc2)c2cc(NC[C@H]3CCNC3)c(F)cc2c1=O | 187 | – |
| O=C(O)c1cn(Cc2ccc(-c3ccccc3)cc2)c2cc(NC[C@@H]3CCNC3)c(F)cc2c1=O | 104 | – |
| COc1c(N2CC[C@@H](CN)C2)c(F)cc2c(=O)c(C(=O)O)cn(Cc3ccc4ccccc4c3)c12 | – | GI50 [2]: 3100 nM |
| NC[C@@H]1CCN(c2cc3c(cc2F)c(=O)c(C(=O)O)cn3Cc2ccc(-n3cccn3)cc2)C1 | 91.6 | – |
| CC(c1nc(-c2ccncc2)no1)n1cc(C(=O)O)c(=O)c2cc(F)c(N3CC[C@@H](CN)C3)cc21 (some centres undefined) | > 200 | inhibition [1]: 10% |
| NC[C@@H]1CCN(c2cc3c(cc2F)c(=O)c(C(=O)O)cn3Cc2ccc(-c3ccccc3)cc2)C1 | 15.6 | Activity (Calf thymus DNA): inactive; Activity [3]: inactive |
| COc1c(N2CC[C@@H](N)C2)c(F)cc2c(=O)c(C(=O)O)cn(Cc3ccc(-c4ccccc4)cc3)c12 | 92.2 | – |
| NC[C@@H]1CCN(c2ccc3c(=O)c(C(=O)O)cn(Cc4ccc(-c5ccccc5)cc4)c3c2)C1 | 61.2 | – |
| CNCCNc1cc2c(cc1F)c(=O)c(C(=O)O)cn2Cc1ccc(-c2ccccc2)cc1 | > 200 | inhibition [1]: 10% |
| COc1c(N2CC[C@@H](CN)C2)c(F)cc2c(=O)c(C(=O)O)cn(Cc3ccc(-c4ccccc4)cc3)c12 | – | Activity (Calf thymus DNA): inactive; Activity [3]: inactive; GI50 [2]: 1900 nM |
| CNCCCNc1c(F)cc2c(=O)c(C(=O)O)cn(Cc3ccc(-c4ccccc4)cc3)c2c1OC | 101 | – |
| COC(=O)c1cn(Cc2ccc(-c3ccccc3)cc2)c2c(OC)c(N3CC[C@@H](CN)C3)c(F)cc2c1=O | 71.4 | – |
| COc1c(N2CC[C@@H](CN)C2)c(F)cc2c(=O)c(C(=O)NO)cn(Cc3ccc(-c4ccccc4)cc3)c12 | 35.9 | – |
| NC[C@@H]1CCN(c2cc3c(cc2F)c(=O)c(C(=O)O)cn3Cc2ccc(-c3ccc(F)cc3)cc2)C1 | 69.6 | – |
| COc1c(N2CC[C@@H](CN)C2)c(F)cc2c(=O)c(C(=O)O)cn(Cc3ccc(-n4cccn4)cc3)c12 | > 200 | inhibition [1]: 10% |
| CNCCNc1c(F)cc2c(=O)c(C(=O)O)cn(Cc3ccc(-c4ccccc4)cc3)c2c1OC | > 200 | inhibition [1]: 10% |

| Structure (SMILES) | IC50 (DNA topoisomerase 1) [µM] | other results |
| --- | --- | --- |
| COc1c(N2CC[C@@H](N)C2)c(F)cc2c(=O)c(C(=O)O)cn(Cc3ccc(-c4ccc(F)cc4)cc3)c12 | 58.6 | – |
| CNCCCNc1cc2c(cc1F)c(=O)c(C(=O)O)cn2Cc1ccc(-c2ccccc2)cc1 | 63.6 | – |
| COc1c(N2CC[C@@H](CO)C2)c(F)cc2c(=O)c(C(=O)O)cn(Cc3ccc(-c4ccccc4)cc3)c12 | > 200 | inhibition [1]: 10% |
| CNC[C@@H]1CCN(c2cc3c(cc2F)c(=O)c(C(=O)O)cn3Cc2ccc(-c3ccccc3)cc2)C1 | 168 | – |
| NC[C@@H]1CCN(c2cc3c(cc2F)c(=O)c(C(=O)O)cn3Cc2cc(-c3ccccc3)no2)C1 | 58.3 | – |
| CN[C@@H]1CCN(c2cc3c(cc2F)c(=O)c(C(=O)O)cn3Cc2ccc(-c3ccccc3)cc2)C1 | 34.8 | – |
| N[C@@H]1CCN(c2cc3c(cc2F)c(=O)c(C(=O)O)cn3Cc2ccc(-c3ccccc3)cc2)C1 | 63.6 | – |
| CNC[C@@H]1CCN(c2c(F)cc3c(=O)c(C(=O)O)cn(Cc4ccc(-c5ccccc5)cc4)c3c2OC)C1 | 155 | – |
| NC[C@@H]1CCN(c2ccc3c(=O)c(C(=O)O)cn(Cc4ccc(-n5cccn5)cc4)c3c2)C1 | 61 | – |
| COc1c(N2CC[C@@H](CN)C2)c(F)cc2c(=O)c(C(=O)O)cn(Cc3ccc(-c4ccc(F)cc4)cc3)c12 | 60.9 | – |
| NC[C@@H]1CCN(c2cc3c(cc2F)c(=O)c(C(=O)O)cn3Cc2nc(-c3ccncc3)no2)C1 | > 200 | inhibition [1]: 10% |
| O=C(O)c1cn(Cc2ccc(-c3ccccc3)cc2)c2cc(N3CC4CNCC4C3)c(F)cc2c1=O (centres undefined) | 33.3 | – |
| CNC(=O)c1cn(Cc2ccc(-c3ccccc3)cc2)c2c(OC)c(N3CC[C@@H](CN)C3)c(F)cc2c1=O | 82.1 | – |
| COc1c(N2CC[C@@H](C(N)=O)C2)c(F)cc2c(=O)c(C(=O)O)cn(Cc3ccc(-c4ccccc4)cc3)c12 | > 200 | inhibition [1]: 10% |
| O=C(O)c1cn(Cc2ccc(-n3cccn3)cc2)c2cc(NC[C@@H]3CCNC3)c(F)cc2c1=O | – | inhibition [1]: 10% |
| O=C(O)c1cn(Cc2ccc(-c3ccccc3)cc2)c2cc(N3C[C@H]4CCNC[C@H]4C3)c(F)cc2c1=O | 61 | – |
| O=C(O)c1cn(Cc2ccc(-n3cccn3)cc2)c2cc(N3CC4CNCC4C3)c(F)cc2c1=O (centres undefined) | 173 | – |
| CN[C@@H]1CCN(c2c(F)cc3c(=O)c(C(=O)O)cn(Cc4ccc(-c5ccccc5)cc4)c3c2OC)C1 | 57.7 | – |
| O=C(O)c1cn(Cc2ccc(-n3cccn3)cc2)c2cc(N3C[C@H]4CCNC[C@H]4C3)c(F)cc2c1=O | 31.3 | – |
| NCCNc1cc2c(cc1F)c(=O)c(C(=O)O)cn2Cc1ccc(-c2ccccc2)cc1 | 72.8 | – |
| CNCCCCNc1c(F)cc2c(=O)c(C(=O)O)cn(Cc3ccc(-c4ccccc4)cc3)c2c1OC | > 200 | inhibition [1]: 10% |
| CNC(=O)c1cn(Cc2ccc(-c3ccccc3)cc2)c2c(OC)c(NC)c(F)cc2c1=O | – | inhibition [1]: inactive |
